A selection: hits, their analogues and other compounds. The true share with any hit is near 3.7%.
MPTP block: inhibitors of mitochondrial permeability transition pore; inhibition, % at 10 µM; isolated mouse mitochondria, Ca2+ swelling absorbance, 30 min; 1.4% of 360,000 active;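 active = inhibition of 50% or more, scaled per plate between neutral and stimulator controls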;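 note: 0% = DMSO wells given calcium and 100% = 1 mM EGTA wells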
proCasp7 act: counter-screen: procaspase-7 (human) activation; recombinant procaspase-7, Ac-DEVD-pNA absorbance 405 nm; D23A/D198A/D206A triple mutant, cannot self-cleave; scale: DMSO 0, 5 µM enzyme 100; P55210; AID 463210; activation, % at 8.5 µM; 0.093% of 330,000 active;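 active = percent activation above the screen-wide mean plus 3 SD, cut at about 25% in these data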
Target sequence (P55210 whole entry D23A/D198A/D206A): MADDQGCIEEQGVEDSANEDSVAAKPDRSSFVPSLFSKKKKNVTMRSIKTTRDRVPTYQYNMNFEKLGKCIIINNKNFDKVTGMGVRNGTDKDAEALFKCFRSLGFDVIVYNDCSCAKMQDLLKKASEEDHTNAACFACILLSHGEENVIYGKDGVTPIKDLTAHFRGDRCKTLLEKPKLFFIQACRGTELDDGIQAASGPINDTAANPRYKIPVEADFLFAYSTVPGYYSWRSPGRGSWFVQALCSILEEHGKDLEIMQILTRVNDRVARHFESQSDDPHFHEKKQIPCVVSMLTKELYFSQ
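Material: Procaspase-7 triple mutant (PC-7 D3A) | Quantity: 2 µM procaspase-7 mutant as dispensed | Reagent: DEVD-pNA substrate | Times: 1 h preincubation, 2 h reaction | Technique: 405 nm absorbance of p-nitroaniline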
proCasp3 act: activators of human procaspase-3; recombinant procaspase-3 D3A, Ac-DEVD-pNA absorbance 405 nm; activation, % at 8.5 µM; 0.11% of 330,000 active; AID 463141;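 active = activation above the mean of all tested compounds plus 3 SD, cut at about 21% in these data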;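 note: 0% = DMSO alone and 100% = DMSO wells spiked with extra 5 µM PC-3 D3A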
Target sequence (P42574 whole entry D9A/D28A/D175A): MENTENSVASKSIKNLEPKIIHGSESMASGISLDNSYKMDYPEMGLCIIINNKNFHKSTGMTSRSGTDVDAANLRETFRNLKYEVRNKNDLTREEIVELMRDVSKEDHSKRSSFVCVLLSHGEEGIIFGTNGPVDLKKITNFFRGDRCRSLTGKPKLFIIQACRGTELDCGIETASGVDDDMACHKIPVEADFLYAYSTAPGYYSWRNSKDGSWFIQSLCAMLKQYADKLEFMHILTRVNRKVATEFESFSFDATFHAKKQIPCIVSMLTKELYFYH
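Assay system – Procaspase-3 D3A mutant, all three cleavage aspartates alanine · Controls – DMSO-only low control, 5 µM PC-3 D3A high control · Schedule – 1 h compound preincubation, 2 h substrate hydrolysis at 25 °C · Signal – 405 nm absorbance of p-nitroaniline, reads at 0 and 120 min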
aDG glyco up: alpha-DG glycosylation activation. AID 624168. Pro5-aDG cells, alpha-DG glycosylation AlphaScreen (IIH6); 0% Pro5, 100% B10-LARGE cell signal. activation, % at 10 µM. 0.22% of 360,000 active;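 active = activation of at least 8% versus controls, or a plate z-score of at least 8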;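 note: Pro5 are CHO cells carrying HIG-tagged alpha-DG that lacks glycosylation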
GRIN3A LBD mod: modulators (binders) of human NR3A ligand-binding domain. NR3A LBD differential scanning fluorimetry, Tm shift; 0% = protein alone, 100% = glycine-bound protein. Tm shift relative to glycine control, % at 25 µM. 2.5% of 340,000 active. AID 1259313;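 active = melting temperature shift of at least 10% of the positive control shift, at one fixed dose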
Rh123 counter: membrane potential counter-screen of mitochondrial pore inhibitors. shares compounds with MPTP block. isolated mitochondria, Rhodamine 123 fluorescence. inhibition, % at 10 µM. 78% of 5,000 active; in the data active = inhibition above about 22%;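 note: 0% = DMSO vehicle and 100% = positive control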
MPTP swell DR: dose response confirmation of mitochondrial permeability transition pore inhibitors. shares compounds with MPTP block. isolated mitochondria swelling, absorbance. IC50, µM. 58% of 780 active. AID 651561; in the data active = IC50 below about 20 µM
MPTP counter DR: MPTP inhibitor counter-screen activity, dose response | AID 651564 | IC50, µM | 49% of 780 active | isolated mitochondria counterscreen, fluorescence read-out | shares compounds with MPTP block; in the data active = IC50 below about 80 µM
* hit, by the source's call; i = inactive; . = not tested or not shown; ! = not active in a repeat.

SMILES	MPTP block	proCasp7 act	proCasp3 act	aDG glyco up	GRIN3A LBD mod	Rh123 counter	others
CCOc1ccccc1NC(=O)Nc1ccc(Cl)cc1	90*	-3	1	0	5	90*
CCCN1CCC(NC(=O)Nc2ccc(Br)cc2)CC1	61*	0	6	0	1	76*
CC(NC(=O)CSc1nnnn1C1CC1)c1ccccc1Br (configuration not stated)	-1	12	-1	0	-3	.
Cc1cc(OCC(=O)Nc2ccncc2)ccc1Br	59*	5	8	0	0	111*
S=C(NCCc1ccc(Cl)cc1)Nc1ccc(Cl)cc1Cl	86*	-4	-6	0	18*	86*
CN1/C(=C\C(=O)Nc2cccc(Cl)c2)C(C)(C)c2ccccc21	104*	5	-7	0	7	82*
CCOc1ccc(NC(=O)COC(=O)Cn2cnc3ccccc32)cc1	0	12	2	0	0	.
CCN1/C(=C/c2ccc3cc(C)ccc3[n+]2CC)Sc2ccc3sccc3c21	80*	-12	-10	0	1	87*
CCCc1cc(C(=O)Cc2ccc(F)cc2)c(O)cc1O	18	-14	-9	0	9	.
O=C(ONC(=O)C1C2C=CC(C2)C1C(=O)NOC(=O)c1ccccc1)c1ccccc1 (configuration not stated)	-1	.	.	0	0	.
CCOCC(=O)Nc1nc2ccc(S(C)(=O)=O)cc2s1	-5	-1	2	0	0	.
COc1ccc(OC)c(NC(=O)Nc2nc(C(C)N)cs2)c1 (configuration not stated)	1	.	.	0	.	.
S=C(NCc1ccccc1)Nc1ccc(Cl)cc1	72*	-10	-8	0	-2	81*
Cc1ccc(NC(=S)Nc2cccc3ccccc23)cc1F	64*	-12	-12	0	16*	84*
CC(C)c1ccc(NC(=O)NCc2ccc(F)cc2)cc1	61*	1	0	1	-6	86*
Cc1[nH]c2ccccc2c1CC#N	3	7	-4	0	1	.
CCCCNc1c(-c2cccc(-c3ccc(OC)cc3)c2)nc2ccc(C)cn12	56*	2	-3	2	-42	77*
Fc1ccc(NC(=S)NCCc2ccc(Cl)cc2)cc1	89*	4	-4	0	23*	90*
COc1ccc(Cn2c(SCc3ccc(C)cc3)nc3cc(OC)c(OC)cc3c2=N)cc1Cl	8	21	15	-1	2	.
CC(C)(c1ccccc1)c1ccc(OCC(O)CNC2CCN(Cc3ccccc3)CC2)cc1 (configuration not stated)	68*	9	-2	-1	1	-12
Cc1cccc(C)c1NC(=O)C[N+](C)(C)CC(O)COc1cccc2ccccc12 (configuration not stated)	81*	9	-2	0	0	-20	MPTP swell DR=3.3*;MPTP counter DR=51*
CCOC(=O)c1ccc(NC(=O)Nc2nc3ccccc3s2)cc1	83*	.	.	0	.	91*
CCOC(=O)C1=C[C@@H](c2ccccc2)N(S(=O)(=O)c2ccc(C)cc2)[C@H]1c1ccc(OC)cc1	2	.	.	1	.	.
COc1ccc(CCNc2ncnc3sccc23)cc1OC	95*	10	-9	6	2	80*
Cc1ccc(N2C(=O)c3ccccc3C2C(=O)c2cc(C)ccc2O)cc1 (configuration not stated)	67*	-29	-31	1	1	71*
SMILES	MPTP block	proCasp7 act	proCasp3 act	aDG glyco up	GRIN3A LBD mod	Rh123 counter	others
Cc1ccc(C(=O)OCC(=O)c2c[nH]c3ccccc23)cc1	0	6	2	0	-2	.
O=[N+]([O-])c1ccc(/C=N/Nc2cc(Cl)nc(-c3ccccc3)n2)cc1	5	3	3	0	-1	.
Cc1sc2ncnc(N3CCN(S(=O)(=O)c4ccccc4)CC3)c2c1C	94*	8	2	3	-1	89*
COc1ccc2cc1Oc1ccc(cc1)C[C@H]1c3cc(c(OC)cc3CCN1C)Oc1c(OC)c(OC)cc3c1[C@H](C2)N(C)CC3	77*	-9	4	-1	-2	-13
Cc1nn(C)c(Cl)c1NC(=O)OCc1ccc(Cl)cc1Cl	87*	6	-1	3	-3	92*
CCOC(=O)C1CCN(C(=O)CCc2c(C)nc3cc(-c4ccccc4)nn3c2C)CC1	0	-5	-6	0	0	.
CCOC(=O)N1CCc2c(sc3ncn(C)c(=O)c23)C1	-1	9	-1	0	1	.
CCOC(=O)[C@]12CCCC=C1N(CCc1ccc(OC)c(OC)c1)C(=O)[C@H](CC(=O)N1CCN(C(=O)C3CC3)CC1)C2	6	.	.	0	.	.
c1ccc(OCCSc2nc3ccccc3o2)cc1	1	-4	11	0	1	.
Cc1cc(C)c(C#N)c(SCCS(=O)(=O)c2ccc(C(C)(C)C)cc2)n1	61*	8	-1	1	2	20*
COc1cc(/C=C/c2sc3ccccc3[n+]2CCCS(=O)(=O)[O-])ccc1O	56*	-9	-7	0	0	-11
CCCC1S/C(=N/N=C/c2ccc(OC)cc2)N(Cc2ccc(OC)cc2)C1=O (configuration not stated)	5	9	-8	0	1	.
CC(=O)NC(NC(=S)Nc1cccc(Br)c1)C(Cl)(Cl)Cl (configuration not stated)	95*	-6	3	0	-5	76*
O=C(N/N=C/c1ccc2c(c1)OCO2)c1sc2cc(Cl)ccc2c1Cl	0	-11	-7	0	-1	.
CCOC(=O)c1c(-c2cccs2)csc1NC(=O)CC(C)C	57*	7	-6	0	6	-1	MPTP swell DR=>100;MPTP counter DR=>80
Cc1sc2ncnc(N3CCCCC3C)c2c1C (configuration not stated)	60*	7	-4	1	-2	54*
CC1=C(C(=O)N2CCCCCC2)CC(CC(=O)NC2CCCCC2)C(=O)N1Cc1ccc(C(C)(C)C)cc1 (configuration not stated)	0	.	.	0	.	.
CCN1CCN(c2nc(N)c([N+](=O)[O-])c(Nc3ccc(C)c(C)c3)n2)CC1	81*	4	-8	2	1	-2	MPTP swell DR=i;MPTP counter DR=77*

Bioassay records from PubChem BioAssay.
